ChEMBL document CHEMBL1121404, “Synthesis and study of conformationally defined enantiomers of local anesthetics and conformationally defined enantiomers of fluorescent dyes designed to label electrically excitable membranes” (1980)

Key:
Majidae [1] = experiment: The compound was tested for optical responses recorded from spider crab walking leg nerve bundles upon staining.; type: functional
Outline: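 Nerve bundles stained 30 min in Tris-buffered artificial sea water (pH 8) with 25-50 nM dye, poorly soluble dyes first dissolved in 0.1 mL 95% EtOH per 100 mL; excitation with 365 ± 10 nm light from xenon-mercury lamp; time-averaged fluorescence recorded with extracellular compound action potential; ΔI/I (excitation-linked change over resting intensity); mean ± SE of 2-8 experiments.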

Majidae [2] = experiment: The compound was tested for its ability to block the excitability of spider crab walking leg nerve bundles, the peak action potential amplitude, upon washing in physiological saline for 20 minutes.; type: functional, organism-based
Outline: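 Spider crab (Libinia emarginata) nerve bundles exposed to 1 mM compound in bath for 20 min, then washed 20 min in physiological saline (pH 8.0); stimulation with 0.4-ms threshold pulses at 18-20 °C; value is percent recovery of peak compound action potential amplitude relative to control; mean ± SE of 4-6 experiments.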

Majidae [3] = experiment: The compound was tested for its ability to block the excitability of spider crab walking leg nerve bundles, peak action potential amplitude, recorded by a pair of external Ag-AgCl electrodes.; type: functional
Outline: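 Libinia emarginata claw/walking-leg nerve bundles; compound applied in external bath at 1 mM for 20 min in physiological saline (416 mM NaCl, 10 mM KCl, 11 mM CaCl2, 55 mM MgCl2, 2.5 mM NaHCO3, pH 8.0); 0.4-ms threshold pulses; 18-20 °C; % decrease in peak compound action potential amplitude via external Ag-AgCl electrodes; mean ± SE of 4-6 experiments.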

| Compound | Delta I/I (Majidae [1]) | Recovery (Majidae [2]) [%] | Decrease (Majidae [3]) [%] |
| --- | --- | --- | --- |
| CN(C)c1cccc2c(S(=O)(=O)N[C@H](CO)Cc3ccccc3)cccc12 | 0.00018 | – | – |
| C[C@H](Cc1ccc([N+](=O)[O-])cc1)N(C)C | – | 46 | 93 |
| CN(C)c1cccc2c(C(=O)N[C@H](CO)Cc3ccccc3)cccc12 | 0.00024 | – | – |
| C[C@H](Cc1ccc(N)cc1)N(C)C | – | 100 | 28 |
| C[C@@H](Cc1ccccc1)NS(=O)(=O)c1cccc2c(N(C)C)cccc12 | 7e-05 | – | – |
| C[C@@H](Cc1ccccc1)NC(=O)c1cccc2c(N(C)C)cccc12 | 0.00038 | – | – |
| C[C@@H](Cc1ccc([N+](=O)[O-])cc1)N(C)C | – | 35 | 84 |
| CN(C)c1cccc2c(C(=O)N[C@@H](CO)Cc3ccccc3)cccc12 | 0.00025 | – | – |
| CN(C)c1cccc2c(S(=O)(=O)N[C@@H](CO)Cc3ccccc3)cccc12 | 0.00015 | – | – |
| C[C@H](Cc1ccccc1)NC(=O)c1cccc2c(N(C)C)cccc12 | 0.00035 | – | – |
| C[C@H](Cc1ccccc1)NS(=O)(=O)c1cccc2c(N(C)C)cccc12 | 8.5e-05 | – | – |
| C[C@@H](Cc1ccc(N)cc1)N(C)C | – | 100 | 33 |
